{"source": "paper PMC5147053", "about": "(Drugs in Context, 2016)", "key": {"[1]": {"assay": "Safety assessment: treatment-emergent adverse events", "format": "in vivo, human", "how_it_was_run": "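Patients with advanced or metastatic cancer took single 150 mg oral doses of the test compound in a 3-period crossover: high-shear wet granulation, roller-compaction dry-milled and slurry-milled formulations, with washouts of 48 h to 5 days. Safety monitoring covered AEs, SAEs, physical exams, vital signs, lab tests and concomitant medications. TEAEs were graded by CTCAE v3.0 for all patients dosed at least once.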"}, "[2]": {"conditions": "oral; cited from earlier work"}, "[3]": {"conditions": "single 150 mg dose, N=14, regardless of causality"}}, "data": [{"smiles": "Cc1cccc(-c2nn3c(c2-c2ccnc4ccc(C(N)=O)cc24)CCC3)n1", "note": "[Galunisertib]", "values": [{"measurement": "SAEs or deaths during the study", "setting": "[1]; 14 patients, any formulation", "result": "no SAEs or deaths"}, {"measurement": "Study discontinuations due to TEAEs", "setting": "[1]; 14 patients, any formulation", "result": "no study discontinuations"}, {"measurement": "TEAEs determined to be related to galunisertib by the investigator", "setting": "[1]; 14 patients, any formulation", "result": "None"}, {"measurement": "Number of patients reporting TEAEs regardless of causality", "setting": "[1]; of 14 patients, any formulation, single 150 mg doses", "result": "Five"}, {"measurement": "Number of patients with TEAE Convulsion (Grade 1)", "setting": "[1]; [3]", "result": 1}, {"measurement": "Number of patients with TEAE Dizziness (Grade 1)", "setting": "[1]; [3]", "result": 1}, {"measurement": "Number of patients with TEAE Hyperglycemia (Grade 1)", "setting": "[1]; [3]", "result": 1}, {"measurement": "Number of patients with TEAE Lymphopenia (Grade 3)", "setting": "[1]; [3]", "result": 2}, {"measurement": "Number of patients with TEAE Pyrexia (Grade 1)", "setting": "[1]; [3]", "result": 1}, {"measurement": "Number of patients with TEAE Vulvovaginitis (Grade 1)", "setting": "[1]; [3]", "result": 1}, {"measurement": "Mean terminal half-life", "setting": "[2]", "result": 8, "unit": "h"}, {"measurement": "Time of peak plasma concentrations following administration", "setting": "[2]", "result": "0.5 to 2", "unit": "h"}]}]}
